# Reference: ChEMBL document CHEMBL3232818, “Imidazole-derived 2-[N-carbamoylmethyl-alkylamino]acetic acids, substrate-dependent modulators of insulin-degrading enzyme in amyloid-β hydrolysis” (Eur J Med Chem, 2014)
# Calls of active or inactive are those of the source. The calls are words filed in the database; no cut-off is given here.
# What was measured:
# Insulin-degrading enzyme = target: T1, Insulin-degrading enzyme (Homo sapiens, UniProt P14735); assay: (§1) Inhibition of human recombinant IDE-mediated amyloid beta (16 to 23) hydrolysis using ATTO 655-Cys-Lys-Leu-Val-Phe-Phe-Ala-Glu-Asp-Trp as substrate preincubated for 10 mins measured after 30 mins by spectrophotometer analysis
# T1 sequence (P14735 whole entry): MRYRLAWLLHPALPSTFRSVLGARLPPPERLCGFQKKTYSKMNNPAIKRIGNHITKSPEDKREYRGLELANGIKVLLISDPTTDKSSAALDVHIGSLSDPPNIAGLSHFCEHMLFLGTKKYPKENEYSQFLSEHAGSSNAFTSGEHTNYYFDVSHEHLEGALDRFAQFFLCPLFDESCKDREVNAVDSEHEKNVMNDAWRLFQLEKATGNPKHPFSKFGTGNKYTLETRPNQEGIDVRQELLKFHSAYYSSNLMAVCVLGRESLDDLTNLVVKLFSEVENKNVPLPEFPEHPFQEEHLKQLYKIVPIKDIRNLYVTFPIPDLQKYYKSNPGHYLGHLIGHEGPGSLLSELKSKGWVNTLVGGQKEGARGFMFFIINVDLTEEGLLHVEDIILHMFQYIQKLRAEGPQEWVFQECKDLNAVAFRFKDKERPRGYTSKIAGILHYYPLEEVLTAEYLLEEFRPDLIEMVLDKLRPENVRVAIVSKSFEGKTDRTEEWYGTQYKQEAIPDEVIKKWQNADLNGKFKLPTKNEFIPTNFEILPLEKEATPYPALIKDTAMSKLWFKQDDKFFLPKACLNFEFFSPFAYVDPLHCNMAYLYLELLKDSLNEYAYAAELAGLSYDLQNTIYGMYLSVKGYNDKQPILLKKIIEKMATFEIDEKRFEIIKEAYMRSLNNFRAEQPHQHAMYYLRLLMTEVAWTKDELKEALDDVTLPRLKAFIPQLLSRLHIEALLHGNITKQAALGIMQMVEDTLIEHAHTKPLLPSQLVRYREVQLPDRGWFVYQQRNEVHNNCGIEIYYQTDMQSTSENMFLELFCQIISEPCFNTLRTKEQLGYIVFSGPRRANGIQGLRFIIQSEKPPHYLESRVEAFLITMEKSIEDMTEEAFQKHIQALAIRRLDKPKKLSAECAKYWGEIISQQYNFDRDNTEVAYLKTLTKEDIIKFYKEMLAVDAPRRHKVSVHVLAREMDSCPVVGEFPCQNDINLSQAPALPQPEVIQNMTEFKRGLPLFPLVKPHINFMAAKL
# [1] = target: Insulin-degrading enzyme (Homo sapiens) (UniProt P14735); assay: as §1
# [2] = target: Insulin-degrading enzyme (Homo sapiens) (UniProt P14735); assay: Reversible inhibition of human recombinant IDE-mediated amyloid beta (16 to 23) hydrolysis using ATTO 655-Cys-Lys-Leu-Val-Phe-Phe-Ala-Glu-Asp-Trp as substrate at 20 uM preincubated for 20 mins measured measured after 100 fold dilution by spectrophotometer analysis
# [3] = target: Insulin-degrading enzyme (Homo sapiens) (UniProt P14735); assay: Competitive inhibition of human recombinant IDE-mediated amyloid beta (16 to 23) hydrolysis using ATTO 655-Cys-Lys-Leu-Val-Phe-Phe-Ala-Glu-Asp-Trp as substrate
# How it was run: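 Human recombinant IDE (1.87 ng/μL) preincubated 10 min at 37 °C with compound in 50 mM Hepes, 100 mM NaCl, pH 7.4. Reaction started with quenched ATTO 655-labelled peptide substrate (5 μM final), 1% DMSO final. Fluorescence read after 30 min (ex 635, em 750 nm). 8-point dose-response curves, average of at least three independent measurements. EDTA reference (2 mM).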
IC50 (Insulin-degrading enzyme) [µM],inhibition [1],inhibition [2],inhibition [3],Compound
> 100,–,–,–,COC(=O)[C@H](Cc1c[nH]cn1)NC(=O)CN(CC(=O)O)C(=O)c1ccccc1
> 100,–,–,–,COC(=O)[C@H](Cc1ccccc1)NC(=O)CN(CC(=O)O)Cc1ccccc1
–,Dose-dependent effect,Active,Active,COC(=O)[C@H](Cc1c[nH]cn1)NC(=O)CN(CC(=O)O)Cc1ccccc1
